Assay results gathered from unrelated publications.
Lines come from different studies, so protocols differ.
Cell line: HOP-92
Effect on: cell growth or viability

COc1ccc(C(=O)/C=C/c2cccnc2)cc1S(N)(=O)=O
inhibition (SRB; 10 µM): 44%

O=C1NCCc2[nH]c(-c3ccncc3)cc21
IC50: 6400 nM

CCc1n(Cc2ccc3ccccc3n2)cc[n+]1Cc1ccc2ccccc2c1
TGI (SRB): 671 nM

COc1ccc(C(=O)/C=C/c2cccc(Br)c2)cc1S(N)(=O)=O
GI50 (SRB; 48 h): 1800 nM

COc1cccc(Oc2ccccc2NC(=O)CNC(=O)c2cccc3ccccc23)c1
GI50 (SRB; 48 h): 204 nM

CCCCc1n(Cc2ccc3ccccc3n2)cc[n+]1Cc1ccc2ccccc2n1
TGI (SRB): 3360 nM

O=C1Nc2ccccc2C1=NNc1nnc2n1N=C(c1ccccc1)CS2
inhibition (SRB; 10 µM): 36%

COc1ccc(-c2ccc(-c3ccc(C(=N)N)nc3)s2)cc1Cl
GI50 (SRB): 1630 nM

O=C1NC(=NCc2cccs2)S/C1=C\c1ccc2ncccc2c1
IC50: 6040 nM

COc1ccc(-c2ccc(-c3ccc(C(=N)N)nc3)s2)cc1
GI50 (SRB): 1500 nM

CCCc1n(Cc2ccc3ccccc3n2)cc[n+]1Cc1ccc2ccccc2n1
TGI (SRB): 3230 nM
